Experimental data pooled from the literature.
Protocols differ between the studies behind these lines.
Target: Serine/threonine-protein kinase N2 (PKN2, Homo sapiens, UniProt Q16513)

Cc1sc(C(=O)NC2COC2)cc1-n1cc(NC(=O)Nc2c(F)cccc2Cl)cn1 — remaining activity (enzyme activity; inhibitor; 10 µM): 87.1%
CN(C)c1ncnc(-c2ccc3nc(Nc4cc(CN5CCN(C(=O)CC(F)(F)F)CC5)ccn4)[nH]c3c2)c1Cl — remaining binding (cell-free assay; competition with immobilised ligand; 1 µM): 85%
CNCc1ccc(-c2cc(-c3nc(-c4ccc(S(=O)(=O)C(C)C)cc4)cnc3N)on2)cc1 — inhibition (enzyme activity; inhibitor; 0.4 µM): 59%
CNc1cc(Oc2cc(C(=O)Nc3cc(N4CCN(C)CC4)cc(C(F)(F)F)c3)ccc2C)ncn1 — inhibition (target engagement in cells; inhibitor; chemoproteomics; Huh-7; 1 µM): -99.7%
CCCS(=O)(=O)Nc1ccc(F)c(C(=O)c2c[nH]c3ncc(-c4ccc(Cl)cc4)cc23)c1F — inhibition (enzyme activity; inhibitor; 1 µM): < 10%
Nc1ncnc2occ(-c3ccc(NC(=O)Nc4cc(C(F)(F)F)ccc4F)cc3)c12 — remaining signal (cell-free assay; inhibitor; 20 µM): 58%
CCCOc1ccc([C@H]2[C@H](C(=O)O)[C@@H](c3ccc4c(c3)OCO4)CN2CC(=O)Nc2c(CC)cccc2CC)cc1 — remaining binding (cell-free assay; competition with immobilised ligand; 1 µM): 100%
Oc1cccc(-c2nc(N3CCOCC3)c3oc4ncccc4c3n2)c1 — remaining activity (enzyme activity; inhibitor; 10 µM): 71%
Cc1cc(C)c(-n2ccn3nc(-c4cccnc4)cc23)cc1NC(=O)c1cc(C#N)cc(S(F)(F)(F)(F)F)c1 — remaining binding (cell-free assay; competition with immobilised ligand; 0.1 µM): 100%
Cc1ccc(NC(=O)c2ccc(C)c(C(F)(F)F)c2)cc1C#Cc1nn(C2CCC(O)CC2)c2ncnc(N)c12 (stereo not shown) — remaining signal (cell-free assay; 10 µM): 97%
CN(c1ncccc1CNc1nc(Nc2ccc3c(c2)CC(=O)N3)ncc1C(F)(F)F)S(C)(=O)=O — inhibition (enzyme activity; inhibitor; 1 µM): 47%
Cc1ccc(C(=O)Nc2ccc(CN3CCN(C)CC3)c(C(F)(F)F)c2)cc1C#Cc1cnc2cccnn12 — remaining activity (enzyme activity; inhibitor; 23.5 nM): 99%
Cc1ccc(Nc2nccc(N(C)c3ccc4c(C)n(C)nc4c3)n2)cc1S(N)(=O)=O — inhibition (enzyme activity; inhibitor; 0.3 µM): 19%
Cc1nc(Cc2cccc(C(F)(F)F)c2)sc1-c1ccc(C(N)=O)nc1 — remaining binding (cell-free assay; competition with immobilised ligand; 1 µM): 91%
N#CCCc1ccc2c(c1)-c1[nH]c3ccc([N+](=O)[O-])cc3c1CC(=O)N2 — remaining signal (cell-free assay; 0.5 µM): 77.9%
CNC(=O)Nc1ccc2c(c1)CC[C@@]21OC(=O)N(CC(=O)N(Cc2ccc(F)cc2)[C@@H](C)C(F)(F)F)C1=O — remaining binding (cell-free assay; competition with immobilised ligand; 1 µM): 97%
CCCOc1ccc(OC)c(F)c1C(=O)c1ccc(C(=O)N[C@@H]2CNC[C@H]2NC(=O)c2ccc3[nH]ncc3c2)cc1 — remaining activity (enzyme activity; inhibitor; 50 nM): 78%
COc1ccc2cc(OCC3(C(=O)O)CN(C(=O)c4ccc(F)cc4)C3)ccc2c1 — remaining binding (cell-free assay; competition with immobilised ligand; 1 µM): 100%
Cn1c2c(Cl)c(Cl)ccc2c2cc[nH]c(=O)c21 — ΔTm (thermal stability; DSF; 10 µM): 1.3 °C
